Bioassay records deposited in PubChem by several laboratories.
CendR NRP1 mod – modulators of CendR peptide binding to NRP-1, primary screen, biochemical, fluorescence polarization, uHTS | Neuropilin-1 (Homo sapiens), O14786 | inhibition, % at 25 µM | FAM-RPARPAR peptide binding to NRP-1 | 360,000 tested, 0.85% active | AID 602438, 2012;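 active means inhibition or corrected inhibition above about 18%, plus a signal ratio from 0.5 to 1.5, limit read from the data, passing the limit was not always enough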
PLC-beta3 inh – human PLC-beta3 inhibitors, primary screen, biochemical, fluorescence; inhibition, % at 12.2 µM; 370,000 tested, 0.18% active; Purified PLC-beta3, fluorogenic substrate; 1-phosphatidylinositol 4,5-bisphosphate phosphodiesterase beta-3 (Homo sapiens), Q01970; in the data active means inhibition above about 11%;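 further: 0% = median of compound wells on plate and 100% = full blocker control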
KLK7 zymogen act – proKLK7 zymogen activators, primary screen, biochemical, fluorescence intensity. activation, % at 7 µM. purified proKLK7, EDANS-DABCYL substrate fluorescence; 100% is mature enzyme control, 0% vehicle. 370,000 tested, 0.9% active;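 active means activation above the mean of all tested compounds plus 3 SD, computed per campaign excluding outliers beyond control limits, cut at about 13% in these data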
PLCg1 inh – PLC-gamma1 enzyme inhibitors, primary screen, biochemical, fluorescence, purified enzyme; 1-phosphatidylinositol 4,5-bisphosphate phosphodiesterase gamma-1 (Homo sapiens), P19174; fluorogenic substrate; inhibition, % at 12.2 µM; 370,000 tested, 0.84% active; AID 720700, 2013; in the data active means inhibition above about 9.5%
Target sequence (P19174 whole entry, looked up): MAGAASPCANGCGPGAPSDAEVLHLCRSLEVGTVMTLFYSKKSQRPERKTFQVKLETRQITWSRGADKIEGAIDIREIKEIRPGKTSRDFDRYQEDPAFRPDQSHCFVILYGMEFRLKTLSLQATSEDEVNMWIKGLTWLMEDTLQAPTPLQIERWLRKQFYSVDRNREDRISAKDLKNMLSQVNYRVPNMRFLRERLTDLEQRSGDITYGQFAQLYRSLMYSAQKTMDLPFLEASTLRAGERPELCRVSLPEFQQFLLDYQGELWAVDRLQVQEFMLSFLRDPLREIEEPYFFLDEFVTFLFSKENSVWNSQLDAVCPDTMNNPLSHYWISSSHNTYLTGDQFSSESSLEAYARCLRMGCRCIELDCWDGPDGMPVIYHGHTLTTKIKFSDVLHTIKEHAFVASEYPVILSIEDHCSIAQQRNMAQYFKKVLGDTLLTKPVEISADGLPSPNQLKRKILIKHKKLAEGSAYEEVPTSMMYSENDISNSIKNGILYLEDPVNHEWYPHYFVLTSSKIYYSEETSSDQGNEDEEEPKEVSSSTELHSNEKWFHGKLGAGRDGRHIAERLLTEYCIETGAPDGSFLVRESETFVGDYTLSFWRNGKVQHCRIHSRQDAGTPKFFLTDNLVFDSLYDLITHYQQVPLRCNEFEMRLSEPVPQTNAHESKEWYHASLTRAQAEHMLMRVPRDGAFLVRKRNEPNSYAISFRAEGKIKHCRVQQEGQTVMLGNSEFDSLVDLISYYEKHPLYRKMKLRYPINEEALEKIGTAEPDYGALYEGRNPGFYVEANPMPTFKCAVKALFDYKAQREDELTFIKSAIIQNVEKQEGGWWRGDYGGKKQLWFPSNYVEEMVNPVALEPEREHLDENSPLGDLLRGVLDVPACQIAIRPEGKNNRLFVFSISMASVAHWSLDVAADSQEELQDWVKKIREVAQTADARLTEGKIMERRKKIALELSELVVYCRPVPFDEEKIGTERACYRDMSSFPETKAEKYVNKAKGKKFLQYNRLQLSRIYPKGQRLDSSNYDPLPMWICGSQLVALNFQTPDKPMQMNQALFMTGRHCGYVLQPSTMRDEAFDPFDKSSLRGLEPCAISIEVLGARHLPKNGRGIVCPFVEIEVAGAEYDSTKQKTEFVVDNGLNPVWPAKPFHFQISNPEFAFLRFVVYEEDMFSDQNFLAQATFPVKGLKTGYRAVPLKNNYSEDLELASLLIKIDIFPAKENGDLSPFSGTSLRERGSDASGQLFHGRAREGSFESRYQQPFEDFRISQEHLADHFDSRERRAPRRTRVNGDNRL
DDE Tn6 FP inh – inhibitors of Tn6 peptide binding to fibrin DD(E), primary screen, biochemical, fluorescence polarization, human fibrin, Tn6 probe | Fibrin DD(E) TRITC-Tn6 fluorescence polarization displacement | inhibition, % at 8.3 µM | 370,000 tested, 0.21% active | AID 720509, 2013;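 active means inhibition above a per-campaign cutoff: mean of compounds within control limits plus 3 SD, cut at about 15% in these data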;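 further: 0% = median of all compound wells on the plate and 100% = blocking peptide control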
Tn7 DDE FP – inhibitors of Tn7 peptide binding to fibrin DD(E), primary screen, biochemical, fluorescence polarization, human fibrin, Tn7 probe; inhibition, % at 8.3 µM; AID 720508, 2013; 370,000 tested, 0.13% active; FP displacement of FITC-Tn7 peptide from fibrin DD(E); 0% = median of compound wells per plate;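 active means inhibition above the mean of compounds falling within the control limits plus 3 SD of them, cut at about 14% in these data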;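 further: 0% = plate median of compound wells and 100% = 10 µM Aha-Tn7 peptide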
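Assay system: Human fibrin DD(E) protein | Medium: Tris buffer with calcium and detergent, pH 7.8 | Reagent: 0.1 µM fluorescent Tn7 | Compound dosing: Single point at 8.3 µM | Times: 10 min preincubation, 3 h with tracer, room temperature | Detection: Fluorescence polarization of the labelled Tn7 tracer | Controls: Aha-Tn7 high control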
The depositor's hits bear a star; · = no result shown. Hits are enriched below; roughly 3% of the tested compounds scored in any of these assays.

SMILES	CendR NRP1 mod	PLC-beta3 inh	KLK7 zymogen act	PLCg1 inh	DDE Tn6 FP inh	Tn7 DDE FP
Cc1ccc(NC(=O)c2ccc3c(c2)S(=O)(=O)c2ccccc2C3=O)cc1S(=O)(=O)N1CCOCC1	29*	-1	0	2	-1	-6
CCC(=O)c1cn(CC(=O)Nc2ccc(C)cc2)c2ccccc12	4	-5	0	1	0	-1
O=C(C1=C[C@H](c2csc3ccccc23)C[C@H](OCCCCO)O1)N1CCN(Cc2ccccc2)CC1	27*	-15	1	-11	-5	1
COc1ccc(CCNC(=O)Nc2nc(C(N)C3CCCCC3)cs2)cc1OC (stereo unspecified)	17*	2	0	0	-8	2
Cc1ccc(N)c([N+](=O)[O-])c1	-5	4	0	1	-1	2
COc1ccc(N2CCCN(CC(=O)Nc3ccc(Cl)c(Cl)c3)CC2)cc1	·	1	0	-1	-6	-1
O=[N+]([O-])c1cc(/C=N/Nc2nc3ccccc3[nH]2)c(O)cc1O	·	4	-1	48*	-7	5
COCCN=C1S/C(=C\c2cc(C)n(-c3ccc(F)cc3F)c2C)C(=O)N1C	·	-18	·	-6	-1	-2
O=C(CSc1nc2ccccc2n1Cc1ccccc1)N/N=C/c1ccccc1C(=O)O	-15	-9	0	1	5	6
C/C(C=NNC(=O)CSc1nc2ccccc2n1Cc1ccccc1Cl)=C\c1ccccc1	·	0	0	3	2	-5
Cc1cccc(/C=N/c2sc3c(c2C(=O)OC(C)(C)C)CCN(C)C3)c1O	31*	-19	0	-19	5	-1
Cc1cc(C)n2c(SCCC(C)C)nnc2n1	9	1	-1	3	0	15*
O=c1c2ccccc2oc2ccc(NCCCN3CCOCC3)cc12	-3	-60	0	-44	-3	-8
Cc1cc(C)cc(N(C(=O)CNC(=O)c2ccco2)C(C(=O)NC2CCCCC2)c2ccncc2)c1 (stereo unspecified)	22*	-5	0	-2	-5	-6
N#Cc1ccc(/C=C2\CC3(OC(=O)c4ccc(F)cc4)CCCN2C3)cc1 (stereo unspecified)	·	-5	0	-1	-11	-2
COc1ccc(C(=O)NC2CC2)cc1OC1CCN(Cc2ccccc2)CC1	22*	4	0	4	9	-9
O=C(NCc1ccccc1)c1ccc(N2CCC3(CC2)CC(c2ccc(Cl)cc2)=NO3)c([N+](=O)[O-])c1	31*	2	-1	4	-3	-1
Cc1ccc(C(=O)NCC(=O)OCC(=O)c2cc(C)n(Cc3ccco3)c2C)cc1	33*	-2	0	-2	1	-2
COC(=O)c1ccc(N2CCOCC2)c(NC(=O)c2cccnc2)c1	26*	-6	0	-1	5	0
CC1CCCN(CCCNC(=O)c2cc3c(Cl)nc4ccccc4c3s2)C1 (stereo unspecified)	-18	1	0	3	9	1
COc1ccc(N/N=C(/N=Nc2nc(C)cc(=O)[nH]2)c2ccccc2)cc1	44*	-2	0	-4	-5	4
CC(=O)CC[C@H]1CC[C@]2(CCCN(C(=O)c3ccc4ccccc4n3)C2)O1	·	2	0	0	4	-3
COc1ccc(C(=O)N[C@H](C(=O)Nc2nc3c(s2)CCCC3)C(C)C)cc1	26*	6	0	1	0	3
CC1(C)CC(=O)C=C(Nc2ccccc2NC(=O)c2cccc(F)c2F)C1	·	0	0	-2	7	4
c1ccc(-c2nnc3n2N=C(c2ccc4ccccc4c2)CS3)cc1	·	4	0	0	6	4
